# How the values were obtained:
# [1] = Tmax in plasma of NIH-III mouse xenografted with human HCT116 cells at 1.12 mmol/kg, iv administered as single dose by HPLC analysis; format: ADME, organism-based
# In short: (§1)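 Female NIH-III mice bearing subcutaneous HCT116 tumors (10^6 cells; ~300 mm3) got a single i.v. dose at the MAD or 75% of the MTD. Vehicle was saline with 1% DMSO, or saline with 2 equivalents of NaHCO3 for the phosphates. Plasma and tumor were sampled at multiple times by cardiac puncture and excision, drug was measured by HPLC, and Tmax came from noncompartmental analysis.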
# [2] = Solubility of the compound in alphaMEM containing 5% FCS and 1% DMSO by HPLC analysis; format: physicochemical
# In short: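 Saturated drug solutions were incubated at 37 °C in αMEM with 5% FCS and 1% DMSO. Dissolved drug was quantified by HPLC.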
# [3] = Cmax in tumor of NIH-III mouse xenografted with human HCT116 cells at 1.12 mmol/kg, iv administered as single dose by HPLC analysis; format: ADME, organism-based, Neoplasm; design: dose 1.12 mmol/kg, route intravenous; details: in vivo
# In short: (§2)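 Female NIH-III mice bearing subcutaneous HCT116 xenografts (10^6 cells inoculated). At ca. 300 mm3 tumor size, a single i.v. dose was given at the MAD or 75% of the MTD. Vehicle was 0.9% saline with 1% DMSO, or saline with 2 molar equivalents NaHCO3 for phosphate prodrugs. Plasma and tumor were sampled at multiple times by cardiac puncture and excision, assayed by HPLC, and analysed noncompartmentally.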
# [4] = test system: HCT-116; assay: (§3) Hypoxia radiosensitization activity in human HCT116 cells assessed as sensitizer enhancement ratio by measuring ratio of radiation dose for 1% survival in absence to presence of compound at 0.4 mM preincubated for 1 hr followed by irradiation measured after 10 days by methylene blue staining-based cell counting method; format: functional
# [5] = test system: HCT-116; assay: Hypoxic cytotoxicity ratio of IC50 for human HCT116 cells under oxic condition to IC50 for human HCT116 cells under anoxic condition
# In short: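 HCT116 cells, 700 per well and attached 2 h, got a 4 h exposure to 3-fold serial dilutions (<1% DMSO) under air or in a Pd-catalyst anaerobic chamber with pre-equilibrated medium. Cells were washed, regrown 5 days, and stained with sulforhodamine B to give IC50. HCR = oxic IC50 / anoxic IC50.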
# [6] = test system: HCT-116; assay: (§4) Hypoxia radiosensitization activity in human HCT116 cells assessed as survival ratio by measuring ratio of cell survival with radiation in absence to presence of compound at 0.4 mM preincubated for 1 hr followed by 6 to 29 Gy irradiation measured after 10 days by methylene blue staining-based cell counting method relative to misonidazole; format: functional
# [7] = Tmax in tumor of NIH-III mouse xenografted with human HCT116 cells at 1.12 mmol/kg, iv administered as single dose by HPLC analysis; format: ADME, organism-based, Neoplasm; in short: as §1
# [8] = test system: HCT-116; assay: as §4, with “with 15 Gy” for “with”, “anoxic IC50” for “0.4 mM”, “15” for “6 to 29”, “method” for “method relative to misonidazole”; format: functional
# In short: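 Anoxic HCT116 cells were seeded at 10^5/well and treated at the anoxic IC50 concentration for 1 h at room temperature. They were irradiated with 15 Gy (60Co, ~2 Gy/min) in a sealed steel box, then plated clonogenically. Colonies of >50 cells were counted […]. SR15 = survival with radiation / survival with drug + radiation.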
# [9] = test system: HCT-116; assay: as §4, with “method” for “method relative to misonidazole”; format: functional
# [10] = test system: HCT-116; assay: Cytotoxicity against human HCT116 cells at anoxic IC50 incubated for 1 hr at 21 degC by clonogenic survival assay; details: hct-116, 1 h
# [11] = test system: Mus musculus; assay: Drug level in NIH-III mouse assessed as maximum achievable dose at 10 ml/kg, iv; format: ADME; details: in vivo
# In short: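 Non-tumor-bearing female NIH-III mice (~20 g) received freshly prepared solutions i.v. at 10 mL/kg in 0.9% saline with 1% DMSO, or saline with 2 molar equivalents NaHCO3 for phosphate prodrugs. MAD was the maximum dose that dissolved in the injection volume.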
# [12] = test system: HCT-116; assay: Cytotoxicity against human HCT116 cells incubated for 4 hrs under aerobic condition measured after 5 days by sulforhodamine B assay; format: cell-based
# In short: (§5)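 STR-authenticated, mycoplasma-free HCT116 cells in αMEM + 5% FCS were seeded at 700 cells/well and allowed 2 h to attach. Drug was added from DMSO stocks (<1% DMSO) in serial 3-fold dilutions for 4 h, oxic or anoxic (Pd-catalyst anaerobic chamber, medium pre-equilibrated ≥3 days). After washing, cells regrew for 5 days before SRB staining and IC50 determination.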
# [13] = test system: HCT-116; assay: In vivo hypoxia radiosensitization activity in human HCT116 cells xenografted in NIH-III mouse assessed as survival ratio by measuring ratio of cell survival with 12.5 Gy radiation in absence to presence of compound at 1.12 mmol/kg, iv pretreated as single dose for 10 mins followed by irradiation measured after 18 hrs by excision assay; format: functional
# [14] = test system: HCT-116; assay: as §3, with “method relative to misonidazole” for “method”; format: functional
# [15] = test system: HCT-116; assay: Cytotoxicity against human HCT116 cells incubated for 4 hrs under anaerobic condition measured after 5 days by sulforhodamine B assay; format: functional, cell-based; in short: as §5
# [16] = test system: Plasma; assay: Cmax in plasma of NIH-III mouse xenografted with human HCT116 cells at 1.12 mmol/kg, iv administered as single dose by HPLC analysis; format: ADME, organism-based; design: dose 1.12 mmol/kg, route intravenous; details: in vivo; in short: as §2
# [17] = test system: HCT-116; assay: as §4, with “0.03” for “0.4”, “method” for “method relative to misonidazole”; format: functional
# [18] = test system: HCT-116; assay: as §3, with “0.03” for “0.4”, “method relative to misonidazole” for “method”; format: functional
# [19] = test system: HCT-116; assay: as §3, with “0.03” for “0.4”; format: functional
# [20] = test system: HCT-116; assay: Cytotoxicity against human HCT116 cells at anoxic IC50 incubated for 1 hr at 21 degC by sulforhodamine B assay; format: cell-based; details: hct-116, 1 h
# [21] = test system: HCT-116; assay: as §4, with “0.03” for “0.4”; format: functional
smiles,measurement,setting,value
O=[N+]([O-])c1nccn1CCS(=O)(=O)NCCN1CCOCC1,Tmax,[1],5 min
same,solubility,[2],> 163000 µM
same,Cmax,[3],410 µM
same,Ratio,[4],1.357
same,Ratio IC50,[5],10
same,fold change (FC),[6],0.57
same,Tmax,[7],10 min
same,Ratio,[8],6
same,Ratio,[9],5
same,Activity,[10],Non-Toxic
same,Drug uptake,[11],1.12 mmol/kg
same,IC50,[12],380 to 4800 µM
same,Ratio,[13],2
same,fold change (FC),[14],0.92
same,IC50,[15],400 µM
same,Cmax,[16],1040 µM
O=[N+]([O-])c1nccn1CS(=O)(=O)N1CCOCC1,Ratio,[17],2
same,solubility,[2],1080 µM
same,fold change (FC),[18],0.87
same,Ratio,[19],1.11
same,Ratio IC50,[5],11
same,Activity,[20],Non-Toxic
same,Ratio,[8],3.8
same,fold change (FC),[21],0.58
same,IC50,[12],380 to 4800 µM
same,IC50,[15],30 µM

# Source: ChEMBL document CHEMBL4033777, “Next-Generation Hypoxic Cell Radiosensitizers: Nitroimidazole Alkylsulfonamides” (J Med Chem, 2018)
